This is an account of results in ChEMBL document CHEMBL1142138, “Development of a novel dicistronic reporter-selectable hepatitis C virus replicon suitable for high-throughput inhibitor screening” (Antimicrob Agents Chemother, 2007).

A value given as a limit tells only on which side of the number the result lay.

A short description of data set [1]: Selectivity index, CC50 for dual-reporter HCV replicon Huh7 cells to EC50 against HCV 1 in dual-reporter HCV replicon Huh7 cells. It is filed as functional, Huh-7. Put shortly: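 Dual-reporter replicon cells: hRLuc from the replicon, FLuc in the nucleus. Seeded at 2 x 10^4/well without selection antibiotics, then eight threefold compound dilutions (final 320 to 0.1 µM). After 3 days, XTT/PMS for 4 h read at 450/650 nm, then FLuc and hRLuc luminescence. Percent inhibition calculated from the luciferase and XTT signals. Index = CC50/EC50.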

Data set [2] deals with Hepatitis C virus. Description: Antiviral activity against HCV 1b con1 in dual-reporter HCV replicon Huh7 cells by measuring hRLuc reporter activity after 72 hrs. It is filed as functional, organism-based, Hepacivirus hominis. The note with it: genotype 1b con1, Huh-7, 72 h. Put shortly: (§1)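 Replicon cells seeded at 2 x 10^4/well in DMEM without selection antibiotics. Eight threefold serial compound dilutions added, final 320 to 0.1 µM (IFN 10 to 0.003 IU/ml). After 3 days at 37°C, medium removed and hRLuc activity read with a dual-luciferase reporter kit. Percent inhibition was taken relative to compound-free control and EC50 derived.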
(In general: A replicon is a self-replicating genome or part of one, used to study replication in cells.)

Data set [3] relates to Hepatitis C virus. Nature of the data set: Antiviral activity against HCV 1b con1 in HCV 1b in dicistronic reporter selectable HCV replicon Huh7 cells by measuring hRLuc reporter activity after 72 hrs. It is filed as functional, organism-based, Hepacivirus hominis. The note with it: genotype 1b con1, Huh-7, 72 h. In outline: as §1
Data set [4] concerns Hepatitis C virus. Nature of the data set: Antiviral activity against HCV 1b con1 in dicistronic reporter selectable HCV replicon Huh7 cells assessed as inhibition of HCV RNA after 72 hrs by RT-PCR. It is filed as functional, organism-based, Hepacivirus hominis. The conditions noted are these: genotype 1b con1, Huh-7, 72 h. Put shortly: (§2)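 Cells were then PBS-washed and total RNA extracted. HCV RNA and GAPDH mRNA were quantified by TaqMan RT-PCR against standard curves, and HCV was normalized to GAPDH at each concentration. Percent inhibition was computed versus DMSO-treated wells, giving EC50. Reactions were also run without reverse transcriptase.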

The subject of data set [5] is Hepatitis C virus. Description: Antiviral activity against HCV 1b con1 in dual-reporter HCV replicon Huh7 cells assessed as inhibition of HCV RNA after 72 hrs by RT-PCR. It is filed as functional, organism-based, Hepacivirus hominis. The note with it: genotype 1b con1, Huh-7, 72 h. In outline: as §2
Data set [6] can be described thus: Cytotoxicity against dual-reporter HCV replicon Huh7 cells by measuring XTT end points after 72 hrs. It is filed as cell-based, Huh-7. The note with it: human. Put shortly:
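Cells were seeded at 2 x 10^4/well without selection antibiotics and exposed to eight threefold dilutions, final 320 to 0.1 µM, for 3 days. XTT (final 200 µg/ml) and phenazine methosulfate (final 1 mM) were then added. After 4 h, formazan was read at 450 nm against a 650 nm reference, and percent inhibition calculated versus control.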

A short description of data set [7]: Cytotoxicity against dual-reporter HCV replicon Huh7 cells by measuring FLuc reporter activity after 72 hrs. The note with it: human. It is filed as cell-based, Huh-7. Put shortly:
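DDR cells carry a nuclear FLuc reporter. They were seeded at 2 x 10^4/well without selection antibiotics and given eight threefold compound dilutions, final 320 to 0.1 µM. After 3 days, medium was removed and FLuc read with a dual-luciferase kit. Percent inhibition was calculated versus compound-free control.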

The target in data set [8] is RNA-directed RNA polymerase (Hepacivirus hominis, UniProt O39930). Nature of the data set: Inhibition of recombinant HCV 1b BK NS5B polymerase by primer/template-directed transcription assay. Also on record: species or system Hepatitis C virus subtype 1b. In outline: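 Recombinant genotype 1b (strain BK) NS5B with biotin-dG12 primer (5 pmol) and poly(rC)300 template (0.5 pmol). Enzyme-started, 30 min at 30°C, EDTA stop, DEAE filter capture, scintillation counting. Final DMSO 1%. IC50 fitted from triplicate cpm.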
Chain of RNA-directed RNA polymerase (O39930 whole entry): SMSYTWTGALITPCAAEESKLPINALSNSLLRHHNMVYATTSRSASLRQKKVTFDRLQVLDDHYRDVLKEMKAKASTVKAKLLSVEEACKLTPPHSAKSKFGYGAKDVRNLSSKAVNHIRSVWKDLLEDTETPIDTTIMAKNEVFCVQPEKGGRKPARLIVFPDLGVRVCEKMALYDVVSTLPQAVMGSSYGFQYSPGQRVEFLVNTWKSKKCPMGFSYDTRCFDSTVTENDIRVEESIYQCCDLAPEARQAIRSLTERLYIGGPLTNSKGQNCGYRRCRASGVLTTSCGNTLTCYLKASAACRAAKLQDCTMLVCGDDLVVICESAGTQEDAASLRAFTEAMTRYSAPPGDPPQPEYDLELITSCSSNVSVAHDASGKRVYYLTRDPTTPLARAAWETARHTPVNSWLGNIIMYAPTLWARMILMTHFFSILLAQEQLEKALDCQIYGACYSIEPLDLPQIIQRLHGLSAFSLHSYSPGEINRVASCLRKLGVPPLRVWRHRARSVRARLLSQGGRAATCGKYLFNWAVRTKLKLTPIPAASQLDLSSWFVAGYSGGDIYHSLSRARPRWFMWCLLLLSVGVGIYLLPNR

The term EC50 denotes the midpoint of the concentration-response curve. One may read the CC50 as the concentration at which the toxic effect on the cells reaches its halfway point. In general, IC50 refers to the concentration that gives 50% inhibition. In turn, `COc1cc(OC)c(CCC2(C3CCCC3)CC(O)=C(Sc3nc4nc(C)cc(C)n4n3)C(=O)O2)cc1Cl` (stereo unspecified) had a Selectivity index in data set [1] of over 188.2. For the same molecule, the EC50 was 1.7 µM with Hepatitis C virus [2], 3.3 µM in the data set on Hepatitis C virus [3], 2.4 µM with Hepatitis C virus [4] and 3.2 µM in the data set on Hepatitis C virus [5]. For the same molecule, the CC50 at 72 h in data set [6] and in data set [7] was over 320 µM in each case. The IC50 in data set [8] was determined as 0.014 µM.

In turn, `Cc1cc(SC2=C(O)OC(CCc3ccc(O)cc3)(C3CCCC3)CC2=O)c(C(C)(C)C)cc1N` (stereo unspecified) yielded a Selectivity index in data set [1] of 0.9. In addition, the EC50 in the data set on Hepatitis C virus [2] was 115 µM. Also, the CC50 at 72 h in data set [6] was 242 µM; in data set [7], 116 µM.

As to `OC[C@H]1O[C@@H](n2cnc3cc(Cl)c(Cl)cc32)[C@H](O)[C@@H]1O` [DICHLORORIBOBENZIMIDAZOLE], the Selectivity index in data set [1] is 0.7. Also, it took 34.1 µM to reach a half-maximal effect in the data set with Hepatitis C virus [2] (EC50). Further, the figures for the CC50 at 72 h in data set [6] and in data set [7] were 40.4 µM and 60.7 µM, respectively.
